Test results: ChEMBL document CHEMBL3774374, “The Effect of Small Molecules on Sterol Homeostasis: Measuring 7-Dehydrocholesterol in Dhcr7-Deficient Neuro2a Cells and Human Fibroblasts” (J Med Chem, 2016)
Activity calls are given as the source filed them. The rule behind the calls is not given here.

What was measured:
[1] = target: T1, Lanosterol 14-alpha demethylase (Mus musculus, UniProt Q8K0C4); experiment: Inhibition of 14 alpha demethylase in Dhcr7-deficient mouse Neuro2a cells assessed as decrease in 7-DHC levels at 1 uM by LC-MS/GC-MS analysis; format: cell-based
T1 sequence (Q8K0C4 whole entry): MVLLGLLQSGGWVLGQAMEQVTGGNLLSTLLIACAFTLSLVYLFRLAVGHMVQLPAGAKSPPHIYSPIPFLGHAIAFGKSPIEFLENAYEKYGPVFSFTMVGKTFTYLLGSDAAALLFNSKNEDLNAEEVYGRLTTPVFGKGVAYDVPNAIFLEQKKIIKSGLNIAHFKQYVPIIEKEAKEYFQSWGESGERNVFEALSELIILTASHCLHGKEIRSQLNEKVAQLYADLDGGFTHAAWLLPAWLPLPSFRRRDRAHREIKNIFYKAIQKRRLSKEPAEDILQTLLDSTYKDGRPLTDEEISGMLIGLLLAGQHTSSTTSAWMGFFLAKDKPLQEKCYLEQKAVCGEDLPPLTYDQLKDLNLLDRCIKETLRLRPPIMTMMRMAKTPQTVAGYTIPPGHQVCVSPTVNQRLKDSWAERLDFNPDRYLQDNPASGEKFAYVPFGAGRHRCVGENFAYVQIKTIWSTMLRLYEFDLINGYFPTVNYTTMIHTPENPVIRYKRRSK
In short: (§1)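 Dhcr7-deficient Neuro2a cells (13000/well, 0.5% FBS medium) on predeposited compound, 24 h at 37 °C. Hoechst-stained and imaged to count cells. Lysed in methanol containing isotope-labelled sterol standards, derivatized with PTAD 20 min at RT, then isocratic C18 UPLC-MS/SRM. Remaining extract silylated with BSTFA for GC-MS, quantified against d7-cholesterol. Follow-up runs in triplicate.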

[2] = target: T1, Lanosterol 14-alpha demethylase; experiment: Inhibition of 14 alpha demethylase in Dhcr7-deficient mouse Neuro2a cells assessed as decrease in desmosterol levels at 1 uM by LC-MS/GC-MS analysis; format: cell-based; in short: as §1
[3] = target: T1, Lanosterol 14-alpha demethylase; experiment: Inhibition of 14 alpha demethylase in Dhcr7-deficient mouse Neuro2a cells assessed as increase in lanosterol levels at 1 uM by LC-MS/GC-MS analysis; format: cell-based; in short: as §1
[4] = target: T1, Lanosterol 14-alpha demethylase; experiment: Inhibition of 14 alpha demethylase in Dhcr7-deficient mouse Neuro2a cells assessed as increase in cholesterol levels at 1 uM by LC-MS/GC-MS analysis; format: cell-based; in short: as §1
[5] = Antiproliferative activity against Dhcr7-deficient mouse Neuro2a cells at 500 nM; format: cell-based; conditions: n2a, 0.5 µM
In short: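 Dhcr7-deficient Neuro2a cells treated with compound; proliferation followed by Hoechst nuclear staining and automated microscope imaging with cell counts per well.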

[6] = target: 3-beta-hydroxysteroid-Delta(8),Delta(7)-isomerase (Homo sapiens) (UniProt Q15125); experiment: Inhibition of delta 8-7 isomerase in human SLOS fibroblasts assessed as decrease in 7-DHC levels at 10 nM after 5 days by LC-MS/GC-MS analysis
In short: (§2)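 SLOS patient skin fibroblasts (passage 8–20) grown in 96-well plates in delipidated serum with compound for 5 days; three different SLOS lines. Sterols quantified by PTAD-derivatized UPLC-MS plus GC-MS; 7-DHC expressed as percentage of untreated cells.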

[7] = Cytotoxicity against human SLOS fibroblasts at 5 uM after 5 days by Cell Titer assay; format: cell-based; conditions: fibroblast, 120 h
[8] = target: T2, 3-beta-hydroxysteroid-Delta(8),Delta(7)-isomerase (Mus musculus) (UniProt P70245); experiment: Inhibition of delta 8-7 isomerase in Dhcr7-deficient mouse Neuro2a cells assessed as decrease in 7-DHC levels at 1 uM by LC-MS/GC-MS analysis; format: cell-based; in short: as §1
T2 sequence (whole entry): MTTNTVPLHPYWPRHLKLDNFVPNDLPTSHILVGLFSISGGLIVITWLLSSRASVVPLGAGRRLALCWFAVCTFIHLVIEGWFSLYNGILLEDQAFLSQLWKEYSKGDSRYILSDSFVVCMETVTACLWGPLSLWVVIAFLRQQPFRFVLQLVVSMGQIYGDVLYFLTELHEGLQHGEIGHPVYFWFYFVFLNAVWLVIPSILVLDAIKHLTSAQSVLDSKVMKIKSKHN

[9] = target: T3, Delta(24)-sterol reductase (Mus musculus) (UniProt Q8VCH6); experiment: Inhibition of DR24 in Dhcr7-deficient mouse Neuro2a cells assessed as decrease in 7-DHC levels at 1 uM by LC-MS/GC-MS analysis; format: cell-based; in short: as §1
T3 sequence (whole entry): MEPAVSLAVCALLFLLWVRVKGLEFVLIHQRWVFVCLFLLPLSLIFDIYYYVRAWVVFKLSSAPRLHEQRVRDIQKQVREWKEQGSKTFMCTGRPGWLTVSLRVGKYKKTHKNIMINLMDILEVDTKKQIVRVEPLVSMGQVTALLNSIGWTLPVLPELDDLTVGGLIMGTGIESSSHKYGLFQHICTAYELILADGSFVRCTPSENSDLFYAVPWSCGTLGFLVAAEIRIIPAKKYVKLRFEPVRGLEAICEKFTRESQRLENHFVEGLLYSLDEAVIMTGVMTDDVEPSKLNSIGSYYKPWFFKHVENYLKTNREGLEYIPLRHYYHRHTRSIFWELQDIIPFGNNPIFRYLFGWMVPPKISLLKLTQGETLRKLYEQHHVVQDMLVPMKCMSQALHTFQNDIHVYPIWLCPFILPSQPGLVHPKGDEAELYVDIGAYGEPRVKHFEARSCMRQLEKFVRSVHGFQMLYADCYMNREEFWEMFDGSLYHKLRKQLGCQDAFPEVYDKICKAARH

Fibroblast = experiment: Decrease in cholesterol levels in human SLOS fibroblasts at 10 nM after 5 days by LC-MS/GC-MS analysis; format: functional, cell-based; in short: as §2
[10] = target: T3, Delta(24)-sterol reductase (Mus musculus); experiment: Inhibition of C-24 reductase in Dhcr7-deficient mouse Neuro2a cells assessed as increase in desmosterol levels at 1 uM by LC-MS/GC-MS analysis; format: cell-based; in short: as §1
[11] = target: T3, Delta(24)-sterol reductase (Mus musculus); experiment: Inhibition of Dhcr24 in Dhcr7-deficient mouse Neuro2a cells assessed as increase in 7-dehydrodesmosterol levels at 1 uM by LC-MS/GC-MS analysis; format: cell-based; in short: as §1
[12] = target: T4, Delta(24)-sterol reductase (Homo sapiens) (UniProt Q15392); experiment: Inhibition of DR24 in human SLOS fibroblasts assessed as decrease in 7-DHC levels at 10 nM after 5 days by LC-MS/GC-MS analysis; in short: as §2
T4 sequence (whole entry): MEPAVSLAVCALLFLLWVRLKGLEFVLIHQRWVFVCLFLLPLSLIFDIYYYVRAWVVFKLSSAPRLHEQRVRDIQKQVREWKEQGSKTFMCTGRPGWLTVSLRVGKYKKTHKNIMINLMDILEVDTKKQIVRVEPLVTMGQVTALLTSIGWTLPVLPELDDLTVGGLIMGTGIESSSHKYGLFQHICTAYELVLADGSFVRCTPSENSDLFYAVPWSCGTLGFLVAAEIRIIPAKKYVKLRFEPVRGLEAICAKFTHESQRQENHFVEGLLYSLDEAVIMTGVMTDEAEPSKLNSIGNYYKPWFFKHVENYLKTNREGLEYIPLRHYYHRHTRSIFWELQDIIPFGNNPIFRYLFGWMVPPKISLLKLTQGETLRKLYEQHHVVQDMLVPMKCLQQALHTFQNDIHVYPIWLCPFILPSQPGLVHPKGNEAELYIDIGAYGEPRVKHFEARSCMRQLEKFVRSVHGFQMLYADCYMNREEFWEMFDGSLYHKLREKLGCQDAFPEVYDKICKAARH

[13] = target: T3, Delta(24)-sterol reductase (Mus musculus); experiment: Inhibition of DR24 in mouse Neuro2a cells assessed as decrease in 7-DHC levels at 1 uM by LC-MS/GC-MS analysis; format: cell-based
In short: (§3)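 Control Neuro2a cells (10000/well, 0.5% FBS) on compound, 24 h. Hoechst cell count, then methanol lysis with labelled standards (d7-7-DHC, 13C3-desmosterol, 13C3-lanosterol), PTAD derivatization 20 min at RT, UPLC-MS SRM. GC-MS of silylated extract for further sterols.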

[14] = target: T2, 3-beta-hydroxysteroid-Delta(8),Delta(7)-isomerase (Mus musculus); experiment: Inhibition of delta 8-7 isomerase in mouse Neuro2a cells assessed as decrease in 7-DHC levels at 1 uM by LC-MS/GC-MS analysis; format: cell-based; in short: as §3
[15] = target: T3, Delta(24)-sterol reductase (Mus musculus); experiment: Inhibition of C-24 reductase in Dhcr7-deficient mouse Neuro2a cells assessed as increase in zymosterol levels at 1 uM by LC-MS/GC-MS analysis; format: cell-based; in short: as §1
[16] = target: T2, 3-beta-hydroxysteroid-Delta(8),Delta(7)-isomerase (Mus musculus); experiment: Inhibition of delta 8-7 isomerase in Dhcr7-deficient mouse Neuro2a cells assessed as increase in zymostenol levels at 1 uM by LC-MS/GC-MS analysis; format: cell-based
In short: (§4)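 Follow-up (verification) assay in 96-well plates, run as the 384-well screen, in triplicate, at varying compound concentrations. Cells counted by Hoechst imaging, washed with PBS, then lysed in MeOH with BHT/TPP and isotope standards (d7-Chol, d7-7-DHC, 13C3-Des, 13C3-Lan). Sterols derivatised with PTAD for 20 min at RT and quantified by C18 UPLC-MS (SRM). Remaining sample silylated with BSTFA and run on GC-MS, quantified against d7-Chol.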

[17] = target: T2, 3-beta-hydroxysteroid-Delta(8),Delta(7)-isomerase (Mus musculus); experiment: Inhibition of delta 8-7 isomerase in Dhcr7-deficient mouse Neuro2a cells assessed as increase in zymosterol levels at 1 uM by LC-MS/GC-MS analysis; format: cell-based; in short: as §4
[18] = target: T2, 3-beta-hydroxysteroid-Delta(8),Delta(7)-isomerase (Mus musculus); experiment: Inhibition of delta 8-7 isomerase in Dhcr7-deficient mouse Neuro2a cells assessed as decrease in cholesterol levels at 1 uM by LC-MS/GC-MS analysis; format: cell-based; in short: as §4

Sequence of 3-beta-hydroxysteroid-Delta(8),Delta(7)-isomerase (Homo sapiens) (Q15125 whole entry): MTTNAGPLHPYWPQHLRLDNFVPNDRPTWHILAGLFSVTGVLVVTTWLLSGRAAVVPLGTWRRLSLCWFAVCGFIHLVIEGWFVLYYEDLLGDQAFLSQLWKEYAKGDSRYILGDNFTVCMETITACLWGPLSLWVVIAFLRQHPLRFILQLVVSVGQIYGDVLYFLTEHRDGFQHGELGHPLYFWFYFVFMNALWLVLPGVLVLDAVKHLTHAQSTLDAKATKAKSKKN

Oc1c(Cl)cc(Cl)c2cccnc12 [CHLOROXINE]
inhibition (INH) [1]: Active | inhibition (INH) [2]: Active | inhibition (INH) [3]: Active | inhibition (INH) [4]: Active | Activity [5]: Toxic

Oc1c(Cl)cc(Cl)c(Cl)c1Cc1c(O)c(Cl)cc(Cl)c1Cl [HEXACHLOROPHENE]
inhibition (INH) [1]: Active | inhibition (INH) [2]: Active | inhibition (INH) [3]: Active | inhibition (INH) [4]: Active | Activity [5]: Toxic

COc1ccc2c(c1)OC(C)(C)[C@@H](c1ccccc1)[C@@H]2c1ccc(OCCN2CCCC2)cc1 [LEVORMELOXIFENE]
inhibition [6]: Active | Activity [7]: Toxic | inhibition [8]: Active | inhibition [9]: Active | Activity (Fibroblast): inactive | inhibition [10]: Active | inhibition [11]: Active | inhibition [12]: Active

O=C(c1ccc(OCCN2CCCCC2)cc1)c1c(-c2ccc(O)cc2)sc2cc(O)ccc12 [RALOXIFENE]
inhibition [6]: Active | Activity [7]: Toxic | inhibition [8]: Active | inhibition [9]: Active | Activity (Fibroblast): inactive | Decrease in 7-DHC levels (active/inactive call) [13]: Active | Activity (decrease in 7-DHC levels) [14]: Active | inhibition [15]: Active | inhibition [10]: Active | inhibition [12]: Active

CC/C(=C(\c1ccccc1)c1ccc(OCCN(C)C)cc1)c1ccccc1 [TAMOXIFEN]
inhibition [6]: Active | Activity [7]: Toxic | inhibition [8]: Active | inhibition [9]: Active | Activity (Fibroblast): inactive | Decrease in 7-DHC levels (active/inactive call) [13]: Active | Activity (decrease in 7-DHC levels) [14]: Active | inhibition [16]: Active | inhibition [17]: Active | inhibition [18]: Active | inhibition [12]: Active
